Source: PubChem (several laboratories)
In the library only some 2.1% were active in any assay of this set; here they are far more common.
F508del corr – correctors of CFTR F508del function in bronchial epithelial cells; CFBE cells, YFP halide quenching; stimulated with forskolin plus potentiator P3; % fluorescence drop versus neutral controls; activity (quench increase), % at 7.58 µM; actives 0.36% (n = 350,000); AID 720511;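 active = mean added fluorescence quench of at least 8% versus neutral control, with both replicates also reaching 8%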;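 also: cells transiently co-express mutant CFTR-F508del with the halide-sensitive YFP; corrector assay measuring rescue of mutant channel to the surface after 24 h compound exposure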
MC4R ag barr – human MC4R agonism via beta-arrestin. P32245. U2OS MC4R beta-arrestin complementation, luminescence; percent of melanotan II response, DMSO zero. activation, % at 8.9 µM. actives 0.98% (n = 360,000). AID 540308;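 active = activation above a per-plate cutoff, the mean activation of sample wells on that plate plus 3 SD, cut at about 8% in these data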
Target sequence (P32245 whole entry, looked up): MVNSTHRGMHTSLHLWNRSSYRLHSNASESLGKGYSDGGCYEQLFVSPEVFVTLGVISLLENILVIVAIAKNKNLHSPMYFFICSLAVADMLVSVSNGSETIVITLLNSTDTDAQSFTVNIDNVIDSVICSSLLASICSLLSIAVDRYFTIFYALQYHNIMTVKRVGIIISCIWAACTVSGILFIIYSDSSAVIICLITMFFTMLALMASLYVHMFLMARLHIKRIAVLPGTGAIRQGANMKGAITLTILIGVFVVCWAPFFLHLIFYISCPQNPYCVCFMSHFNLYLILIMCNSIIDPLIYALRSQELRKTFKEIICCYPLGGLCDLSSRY
MC4R antag cAMP – antagonists of human melanocortin 4 receptor (MC4R). actives 0.48% (n = 360,000). AID 540295. MC4R-expressing cells, MTII-stimulated cAMP, LANCE TR-FRET. inhibition, % at 6.5 µM;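 active = inhibition above its plate's cutoff, the mean of tested wells on that plate plus 3 SD, cut at about 29% in these data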;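 also: 0% = Melanotan II alone and 100% = Melanotan II plus saturating MCL0020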
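System – human MC4R-expressing U2OS cells · Also added – Melanotan II · Dosing – one concentration, 6.5 µM nominal · Timing – 30-min compound, 1-h challenge, 1-h detection, room temperature · Measured by – Eu-cAMP/anti-cAMP TR-FRET, emission 671 nm · Replicates – singlicate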
SMARCA2 act – activators of SMARCA2 function; MG213 cells, MMTV-luciferase reporter, dexamethasone, overnight; activation, % at 9.1 µM; actives 1% (n = 370,000); in the data active = activation above about 7.8%;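 also: 0% = vehicle wells and 100% = reference activator wells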
cAMP nonselect – nonselective cAMP signaling inhibitor, MC4R antagonist counter-screen; inhibition, % at 6.5 µM; actives 26% (n = 1,600); AID 602193; shares compounds with MC4R antag cAMP; parental U2OS, forskolin cAMP, LANCE TR-FRET;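 active = mean inhibition over triplicates above the low-control well mean plus 3 SD, set per campaign, cut at about 13% in these data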;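 also: signal is single emission at 671 nm which falls as cellular cAMP rises; 0% = forskolin-stimulated wells and 100% = buffer without forskolin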
MC4R cAMP antag – human MC4R cAMP antagonism confirmation; inhibition, % at 6.5 µM; shares compounds with MC4R antag cAMP; MC4R-expressing cells, MTII-stimulated cAMP, TR-FRET; actives 27% (n = 1,600); AID 602195; in the data active = inhibition above about 29%;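 also: 0% = agonist stimulated wells alone and 100% = agonist stimulated wells plus saturating reference antagonist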
* marks the source's active call; other numbers are inactive results; · = not tested or not shown.

SMILES | F508del corr | MC4R ag barr | MC4R antag cAMP | SMARCA2 act | cAMP nonselect | MC4R cAMP antag
O=C(OC1CCOC1=O)C1CCN(S(=O)(=O)c2ccc(Cl)c(C(F)(F)F)c2)CC1 (configuration not stated) | -2 | -1 | 51* | 3 | 14* | 50*
COC(=O)COc1ccc(S(=O)(=O)N2CCc3ccccc3C2)cc1 | · | 0 | 29* | -1 | 14* | 25
CN1C(=O)c2cc(NC(=O)c3ccc(F)cc3)ccc2OC[C@@H]2O[C@@H](CC(=O)N3CCOCC3)CC[C@@H]21 | -1 | · | · | · | · | ·
O=C(COC(=O)[C@@H]1CCCN1S(=O)(=O)c1ccc(Cl)cc1)NC12CC3CC(CC(C3)C1)C2 | · | 2 | 32* | 6 | 14* | 34*
O=C(c1cccnc1)N(Cc1ccccc1)C(c1ccccc1)c1nc2ccccc2[nH]1 (configuration not stated) | -1 | · | · | 2 | · | ·
CC(=O)c1ccc(S(=O)(=O)NC2CCCCCCC2)cc1 | -1 | 1 | 35* | -5 | -4 | -16
O=C(C1CCCCC1)N1CC[C@@H]2[C@H](CO)Nc3ccc(Br)cc3[C@@H]21 | 4 | · | · | · | · | ·
CO[C@@H]1CN(C)C(=O)c2cc(NC(C)=O)ccc2OC[C@H](C)N(C(=O)c2cnccn2)C[C@@H]1C | 2 | · | · | · | · | ·
Cc1ccccc1Nc1nc(-c2cccnc2)nc2ccccc12 | 1 | 0 | -5 | 1 | · | ·
COCC(=O)N(C)C[C@H]1Oc2cc(-c3ccc(C)cc3)ccc2S(=O)(=O)N([C@@H](C)CO)C[C@H]1C | -1 | · | · | · | · | ·
O=C(C[C@H]1C=C[C@H](NC(=O)c2ccccn2)[C@H](CO)O1)NCc1cc(F)cc(F)c1 | 0 | · | · | · | · | ·
CC1CCC/C(=N\NS(=O)(=O)c2ccccc2)C1 (configuration not stated) | 1 | 2 | 37* | -2 | -1 | -1
O=C(O)COc1ccc(/C=C/C(=O)c2ccc3ccccc3c2)cc1 | · | -3 | -6 | · | · | ·
O=C(Nc1cc(S(=O)(=O)N2CCCCC2)ccc1Cl)c1ccccc1NS(=O)(=O)c1ccc(F)cc1 | · | 3 | 31* | -9 | 1 | 5
CSCCC(NC(=O)c1ccc([N+](=O)[O-])cc1Cl)C(=O)OC1CCCCC1=O (configuration not stated) | 1 | 0 | 31* | -4 | 14* | 39*
O=C(NCc1ccccc1)c1c(Cl)nc(Cl)c(Cl)c1Cl | 4 | 0 | 64* | 6 | 45* | 64*
CC(C)(C)c1ccc(C(=O)O)c(C(=O)c2ccccc2)c1 | 5 | 5 | 31* | -2 | 3 | -8
COC(=O)C1CCN(C(=O)COC(=O)CNC(=O)c2ccc(Cl)cc2Cl)CC1 | 0 | 1 | 34* | 0 | 14* | 25
CC(C)Cn1c(CN2CCN(c3ccccc3F)CC2)nc2c1c(=O)[nH]c(=O)n2C | -1 | 1 | 29* | 3 | 0 | 8
N#C/C(=C\c1ccc(N2CCOCC2)o1)C(=O)NCCc1ccccc1 | 6 | 1 | 1 | 0 | · | ·
CCOc1ccccc1/C=C(\C#N)C(=O)Nc1cccc(C(=O)O)c1 | -1 | 0 | 38* | 1 | 0 | 0
COc1ccc(NC(=O)Nc2ccccc2SC)c(OC)c1 | 4 | 1 | 34* | 3 | -3 | -10
COC(=O)Cc1c(O)ccn(Cc2ccc(OC)c(OC)c2)c1=O | 1 | -1 | 11 | 2 | · | ·
COC(=O)c1ccc([C@H]2C=C(C(=O)N3CCN(Cc4ccc5c(c4)OCO5)CC3)O[C@@H](OCc3ccc(CO)cc3)C2)cc1 | 2 | · | · | · | · | ·
CCS(=O)(=O)N1CCC2(CC1)CN(Cc1ccccc1OC)[C@H](CO)c1c2c2ccc(OC)cc2n1C | -3 | · | · | · | · | ·
COc1cc(/C=C2\C(=N)N3N=C(S(C)(=O)=O)SC3=NC2=O)ccc1OCCOc1ccc(C)cc1 | 1 | 0 | 34* | -1 | 1 | -10
CN(C)S(=O)(=O)c1ccc(N2CCCC2)c(C(=O)N2CCN(c3ccc([N+](=O)[O-])cc3)CC2)c1 | -2 | -2 | 34* | 0 | 2 | 7
CC(NC(=O)CCC(=O)NC(C)C1COc2ccccc2O1)C1COc2ccccc2O1 (configuration not stated) | · | -1 | 0 | · | · | ·
CN(C)CCNC(=O)c1cccc(-c2cnc3c(NC=O)cc(-c4ccccc4F)cn23)c1 | 3 | 0 | -4 | 4 | · | ·
